Data published in ChEMBL document CHEMBL4184245, “Multiple-step, one-pot synthesis of 2-substituted-3-phosphono-1-thia-4-aza-2-cyclohexene-5-carboxylates and their corresponding ethyl esters” (Bioorg Med Chem Lett, 2018).
Activity calls are given as the source filed them. The rule behind the calls is not given here.

How the values were obtained:
[1] = Apparent permeability of the compound across basolateral to apical side in human Caco2 cells at 10 uM incubated for 2 hrs by LC-MS/MS method; format: ADME, cell-based; settings: Caco-2
Outline: (§1)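 Permeability was measured across Caco-2 epithelial monolayers.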

[2] = Apparent permeability of the compound across apical side to basolateral side in human Caco2 cells at 10 uM incubated for 2 hrs by LC-MS/MS method; format: ADME, cell-based; settings: Caco-2; outline: as §1
[3] = system: RG2; assay: Induction of autophagy in rat RG2 cells assessed as optimum compound level causing increase in LC3-II level pre-incubated for 15 mins before bafilomycin-A1 addition and further incubated for 4 hrs by Western blotting method; format: functional
Outline: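 Cells were tested at 1, 10 and 100 μM. The optimum concentration for autophagy stimulation was estimated from these few levels in preliminary single-series experiments.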

[4] = system: RG2; assay: Induction of autophagy in rat RG2 cells assessed as increase in LC3-II level at 10 uM pre-incubated for 15 mins before bafilomycin-A1 addition and further incubated for 4 hrs by Western blotting method; format: functional, cell-based
[5] = system: RG2; assay: Induction of autophagy in rat RG2 cells assessed as increase in LC3-II level at 100 uM pre-incubated for 15 mins before bafilomycin-A1 addition and further incubated for 4 hrs by Western blotting method; format: functional, cell-based
[6] = Efflux ratio in human Caco2 cells at 10 uM incubated for 2 hrs by LC-MS/MS method; format: ADME, cell-based; settings: Caco-2

SMILES | Papp B→A at 2 h, 10 µM [1] | Papp A→B at 2 h, 10 µM [2] | efflux ratio at 2 h, 10 µM [6] | Activity [3] | Activity [4] | Activity [5]
CCCCCCC1=C(P(=O)(O)O)N[C@H](C(=O)OCC)CS1 | < 0.01 ×10⁻⁶ cm/s | < 0.01 ×10⁻⁶ cm/s | – | 1 to 10 µM | – | –
CCOC(=O)[C@@H]1CSC(CC)=C(C(=O)O)N1 | – | – | – | >10 µM | – | –
O=C(O)C1=CSC[C@@H](C(=O)O)N1 | – | – | – | – | Active | Active
CCCCCCC1=C(P(=O)(O)O)N[C@H](C(=O)O)CS1 | < 0.01 ×10⁻⁶ cm/s | < 0.01 ×10⁻⁶ cm/s | – | – | – | –
CC(C)C1=C(P(=O)(O)O)N[C@H](C(=O)O)CS1 | – | – | – | – | Active | inactive

The next lines start with results.

Papp B→A at 2 h, 10 µM [1] | Papp A→B at 2 h, 10 µM [2] | efflux ratio at 2 h, 10 µM [6] | SMILES | Activity [3] | Activity [4] | Activity [5]
< 0.01 ×10⁻⁶ cm/s | < 0.01 ×10⁻⁶ cm/s | – | CCCCC1=C(P(=O)(O)O)N[C@H](C(=O)OCC)CS1 | – | – | –
< 0.01 ×10⁻⁶ cm/s | < 0.01 ×10⁻⁶ cm/s | – | CCOC(=O)[C@@H]1CSC=C(C(=O)O)N1 | – | – | –
0.35 ×10⁻⁶ cm/s | 1.1 ×10⁻⁶ cm/s | 0.33 | CCCCC1=C(P(=O)(O)O)N[C@H](C(=O)O)CS1 | – | – | –
